Screening results deposited in PubChem by several laboratories.
zfTRPN1 agonist – activates the zebrafish TRPN1 channel. HEK293 zebrafish TRPN1-YFP, Fluo-8 calcium fluorescence; 100% = response to 87 µM carbachol. activation, % at 3 µM. hit rate 0.18% among 220,000;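 active = activation above its plate's cutoff, the mean activation of test wells on that plate plus 3 SD, cut at about 19% in these data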;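 note: 0% = DMSO alone and 100% = 87 µM carbachol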
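Material: zebrafish TRPN1-YFP in HEK293 cells. Doses: one dose of 3 µM, 0.3% DMSO. Incubation: dye 1 h 37 °C plus 30 min RT. Measured by: intracellular calcium fluorescence with Fluo-8.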
TRPML3 agonist – human mucolipin-3 channel agonism; Q8TDD5; HEK293 TRPML3-YFP, Fluo-8 calcium fluorescence; 100% = the carbachol control signal; activation, % at 3 µM; hit rate 0.29% among 220,000; AID 1448;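 active = activation above its plate's cutoff, the mean activation of the plate's test wells plus 3 SD, cut at about 12% in these data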;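 note: 0% = DMSO only wells and 100% = carbachol wells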
Target sequence (Q8TDD5 whole entry, looked up): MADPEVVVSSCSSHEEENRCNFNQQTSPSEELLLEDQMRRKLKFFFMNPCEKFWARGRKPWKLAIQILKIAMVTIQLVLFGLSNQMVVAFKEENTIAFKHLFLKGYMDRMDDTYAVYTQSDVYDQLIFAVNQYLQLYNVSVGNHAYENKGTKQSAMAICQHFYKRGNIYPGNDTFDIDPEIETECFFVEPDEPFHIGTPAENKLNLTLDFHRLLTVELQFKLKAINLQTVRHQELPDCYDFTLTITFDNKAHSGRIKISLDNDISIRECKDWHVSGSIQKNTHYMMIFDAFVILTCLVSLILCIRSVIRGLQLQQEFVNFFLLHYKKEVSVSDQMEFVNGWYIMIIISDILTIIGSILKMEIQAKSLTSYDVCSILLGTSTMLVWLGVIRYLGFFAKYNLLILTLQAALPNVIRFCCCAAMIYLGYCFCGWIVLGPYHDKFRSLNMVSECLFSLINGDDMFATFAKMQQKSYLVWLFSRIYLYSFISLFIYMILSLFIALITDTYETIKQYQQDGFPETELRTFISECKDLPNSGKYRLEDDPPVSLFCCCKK
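Material: HEK293 cells stably carrying human TRPML3-YFP; compound dosing: single dose, 3 µM final nominal compound, 0.3% DMSO final; incubation: 1-h 37 °C dye load, 5-s basal, 120-s post-compound reads; technique: Fluo-8 intracellular calcium fluorescence, excitation 470-495 nm, emission 515-575 nm; read-out basis: percent activation from peak-to-basal fluorescence ratio, scaled between DMSO and carbachol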
GPR7 antagonist – human neuropeptides B/W receptor 1 antagonism; P48145; GPR7-expressing cells, fluorescence antagonist assay; inhibition, % at 4.4 µM; hit rate 1.1% among 290,000; AID 1861; in the data active = inhibition above about 16%, passing the limit was not always enough;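 note: cells stimulated with the agonist NPW; 0% = agonist with vehicle and 100% = vehicle without agonist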
CRFBP-R2 agonist – CRF-BP/CRF-R2 complex agonism | HEK293 CRF-R2/CRF-BP, calcium dye fluorescence (FLIPR); percent of saturating CRF peptide response | AID 588473 | hit rate 0.46% among 350,000 | activation, % at 13.2 µM;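 active = activation of at least 50%, plus an integration ratio under a set limit after plate pattern correction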;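 note: plate controls were neutral control wells without compound for no effect and CRF at EC100 for full effect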
CRFBP-R2 block – CRF-BP/CRF-R2 complex antagonism. HEK293 CRF-R2/CRF-BP, CRF-induced calcium fluorescence. inhibition, % at 11.8 µM. hit rate 0.59% among 350,000. AID 588475;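 active = inhibition of the ligand-induced calcium signal above about 50% at the single tested concentration, limit read from the data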
GPR7 antag cf – human GPR7 antagonism, confirmation assay | shares compounds with GPR7 antagonist | GPR7-expressing cells, calcium fluorescence antagonist mode | inhibition, % at 4.4 µM | hit rate 52% among 2,400 | AID 1952; in the data active = inhibition above about 24%;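 note: stimulated with the GPR7 agonist NPW; 0% = agonist plus vehicle and 100% = vehicle alone without agonist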
MCHR1 antagonist – counter-screen for GPR7 antagonists: antagonists of human MCHR1 | shares compounds with GPR7 antagonist | MCHR1-expressing cells, fluorescence antagonist assay | inhibition, % at 4.4 µM | hit rate 62% among 2,400; in the data active = inhibition above about 22%;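 note: 0% = vehicle with agonist and 100% = vehicle without agonist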
Numbers without * were called inactive; / = no result shown. A selection: hits, their analogues and other compounds. The true share with any hit is near 2%.

SMILES	zfTRPN1 agonist	TRPML3 agonist	GPR7 antagonist	CRFBP-R2 agonist	CRFBP-R2 block	GPR7 antag cf	MCHR1 antagonist
Cc1ccc(C(=O)c2oc3ccc(Cl)cc3c2NC(=O)CN2CCN(C)CC2)cc1	/	/	24*	-1	-17	29*	42*
COc1ccc(C(=O)N[C@H](C(=O)OCc2nc3ccsc3c(=O)[nH]2)C(C)C)cc1	/	/	/	3	1	/	/
CN(C(=O)COC(=O)c1cc(S(=O)(=O)N2CCOCC2)c(Cl)cc1Cl)C1CCS(=O)(=O)C1 (configuration not stated)	-1	0	26*	-4	-15	-7	9
COc1ccccc1C(C)Nc1ccc(S(=O)(=O)N2CCN(C)CC2)cc1[N+](=O)[O-] (configuration not stated)	/	/	/	-1	3	/	/
COc1ccc(CNS(=O)(=O)CCNC(=O)c2cccc(OC)c2)cc1	/	/	/	-1	-15	/	/
CC(=O)Nc1ccc(NC(=O)C(C)OC(=O)c2cc(S(=O)(=O)N(C)C)ccc2N2CCCC2)cc1 (configuration not stated)	/	/	/	-1	-3	/	/
CC(C)NC(=O)c1cc(-c2ccc3c(c2)OCO3)on1	/	/	44*	-2	21	0	12
CN(c1ccccc1)S(=O)(=O)c1ccc(NC(=O)c2nc(S(C)(=O)=O)ncc2Cl)cc1	/	/	92*	22	0	91*	102*
Cc1cc(Br)ccc1NC(=O)C1CCN(C(=O)c2ccco2)CC1	/	/	-19	0	1	/	/
CN1Cc2c(N3CCOCC3)nc3sc(C#N)c(N)c3c2CC1(C)C	6	1	-12	3	-1	/	/
O=C(c1ccc2c(c1)OCO2)N(Cc1cccs1)C1(C(=O)NC2CCCCC2)CCCCC1	-1	1	31*	10	-37	40*	59*
CCCn1c(SCc2nc(-c3cccs3)no2)nnc1-c1ccncc1	-1	0	-9	-1	5	/	/
O=C(CC(C(=O)N1CCc2ccccc21)n1ccnc1)NCC1CCCO1 (configuration not stated)	2	0	24*	-1	9	4	4
CCOc1ccc(-n2c(-c3ccc(OC)cc3)c[n+]3c2CCCCC3)cc1	-1	0	36*	1	0	55*	49*
CC(=O)c1cccc(NC(=O)c2ccc(N(C)S(=O)(=O)c3ccc(C)cc3)cc2)c1	/	/	30*	6	3	5	37*
C[C@@H]1CN([C@H](C)CO)C(=O)CCCn2nncc2CO[C@H]1CN(C)S(C)(=O)=O	/	/	/	0	-19	/	/
CC(C)(C)C(=O)NC(=S)NNC(=O)c1ccc(Cl)cc1Cl	171*	103*	32*	129*	-15	40*	37*
CCOC(=O)CSC1=C(C#N)C(c2ccccc2F)C(C(C)=O)=C(C)N1 (configuration not stated)	-1	0	4	-1	19	/	/
NC(=O)c1ccsc1NC(=O)COC(=O)Cc1cccc2ccccc12	6	4	28*	4	29	54*	78*
CCN(CC)c1ccc(C=C2C(=O)OC(c3ccccc3)OC2=O)cc1 (configuration not stated)	0	1	-18	2	-47	/	/
Clc1ccc(-c2nnc(-c3ccccc3)o2)cn1	/	/	1	1	2	/	/
COc1cc2sc3cc(NCCCN4CCOCC4)ccc3c(=O)c2cc1OC	/	/	/	-6	-3	/	/
Cc1ccc(NC(=S)NC(=O)Cc2ccccc2)c(O)c1	/	/	29*	0	-20	42*	29*
CCOC(=O)C1CCN(C(=O)COC(=O)CNS(=O)(=O)c2ccc(SC)c([N+](=O)[O-])c2)CC1	/	/	/	1	6	/	/
C[C@@H](O)CNC(=O)c1[nH]cnc1C(=O)N[C@H](C)c1ccccc1	/	/	/	2	-4	/	/
SMILES	zfTRPN1 agonist	TRPML3 agonist	GPR7 antagonist	CRFBP-R2 agonist	CRFBP-R2 block	GPR7 antag cf	MCHR1 antagonist
CCS(=O)(=O)c1nc(S(=O)(=O)c2ccc(C)cc2)c(N2CCC(C)CC2)s1	/	/	22*	-1	-5	15	49*
O=[N+]([O-])c1ccc(NC(=S)NCCc2ccccc2)cc1	19*	12*	47*	29	19	61*	59*
CCC(=O)N1c2ccc(S(=O)(=O)N3CCN(CC)CC3)cc2CC1C (configuration not stated)	/	/	-2	0	-5	/	/
Cc1ccc(NC(=O)CCn2c(=S)oc3ccccc32)cc1	-1	0	-14	1	-12	/	/
COc1ccc(C(CCNCc2ccc(F)cc2)c2ccc(F)cc2)cc1 (configuration not stated)	1	2	39*	45	-93	50*	77*
NC(=O)c1ccccc1NC(=O)CC12CC3CC(CC(C3)C1)C2	/	/	-12	0	-6	/	/
